Assays:
Assay type in all cases: functional, organism-based
[1] = system: Escherichia coli; experiment: In vitro inhibition of Escherichia coli K-12 growth.
[2] = system: Escherichia coli; experiment: In vitro concentration required for growth inhibition of Escherichia coli K-12 strain resistant to 10e-3 M 5-flourouracil
Method in brief: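 In vitro growth assay on an E. coli K-12 strain resistant to 10^-3 M 5-fluorouracil. IC50 is the concentration giving 50% inhibition of E. coli K-12 growth. The growth procedure follows earlier published methods.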

[3] = system: Escherichia coli; experiment: In vitro concentration required for growth inhibition of 5-fluorouracil resistant strain of Escherichia coli in presence of thymine metabolite at 10e-3 M concentration.
[4] = system: Escherichia coli; experiment: In vitro concentration required for growth inhibition of 5-fluorouracil resistant strain of Escherichia coli in presence of 2'-deoxyuridine metabolite at 10e-3 M concentration.
[5] = system: Escherichia coli; experiment: In vitro concentration required for growth inhibition of 5-fluorouracil resistant strain of Escherichia coli in presence of cytidine metabolite at 10e-3 M concentration.
[6] = system: Escherichia coli; experiment: In vitro concentration required for growth inhibition of 5-fluorouracil resistant strain of Escherichia coli in presence of uracil metabolite at 10e-3 M concentration.
[7] = system: Escherichia coli; experiment: In vitro concentration required for growth inhibition of 5-fluorouracil resistant strain of Escherichia coli in presence of cytosine metabolite at 10e-3 M concentration.
[8] = system: Escherichia coli; experiment: In vitro concentration required for growth inhibition of 5-fluorouracil resistant strain of Escherichia coli in presence of thymidine metabolite at 10e-3 M concentration.
[9] = system: Escherichia coli; experiment: In vitro concentration required for growth inhibition of 5-fluorouracil resistant strain of Escherichia coli in presence of 2'-deoxycytidine metabolite at 10e-3 M concentration.
[10] = system: Escherichia coli; experiment: In vitro concentration required for growth inhibition of 5-fluorouracil resistant strain of Escherichia coli in presence of uridine metabolite at 10e-3 M concentration.

With NC(=O)OCCOCn1ccc(N)nc1=O the IC50 [1] was 910 µM.
For CCCCCCC(C(C)=O)n1ccc(N)nc1=O (configuration not stated), the IC50 [1] was 30 µM.
In the case of Nc1ccn(COCCOC(=O)c2ccccc2)c(=O)n1, the IC50 [1] is reported as 900 µM.
In the case of Nc1ccn(COCCO)c(=O)n1, the IC50 [1] is reported as 87 µM.
Cc1cn(COCCN)c(=O)[nH]c1=O gave an IC50 [1] of 310 µM.
Cc1cn(COCCOC(=O)c2ccccc2)c(=O)[nH]c1=O was tested, and the IC50 [1] was 860 µM.
CC(=O)Nc1ccn(COCCOC(=O)Oc2ccccc2)c(=O)n1 was tested, and the IC50 [1] was > 1000 µM.
For CC(=O)C(C)n1ccc(N)nc1=O (configuration not stated), the IC50 [1] was 560 µM.
In the case of NCCOCn1ccc(N)nc1=O, the IC50 [1] is reported as > 1000 µM.
For O=c1ccn(COCCO)c(=O)[nH]1, the IC50 [1] was 320 µM.
For Cn1ccc(=O)n(C)c1=O, the IC50 [1] was 15 µM.
With CC(=O)Nc1ccn(COCCO)c(=O)n1 the IC50 [1] was > 1000 µM.
Compound O=C(OCCOCn1cc(F)c(=O)[nH]c1=O)c1ccccc1 has an IC50 [2] of 180 µM and an IC50 [1] of 9 µM.
Compound [N-]=[N+]=NCCOCn1ccc(N)nc1=O has an IC50 [1] of 440 µM.
In the case of Cc1cn(COCCN=[N+]=[N-])c(=O)[nH]c1=O, the IC50 [1] is reported as 250 µM.
For CC(C)n1ccc(N)nc1=O, the IC50 [1] was > 1000 µM.
With COc1ccn(C)c(=O)n1 the IC50 [1] was 61 µM.
Compound O=c1[nH]c(=O)n(COCCO)cc1F has an IC50 [3] of 730 µM, an IC50 [4] of 370 µM and an IC50 [2] of 4.2 µM. It also gave an IC50 [5] of 9.1 µM, an IC50 [6] of 8.4 µM and an IC50 [7] of 7.4 µM. It also gave an IC50 [8] of 1000 µM, an IC50 [1] of 1.2 µM and an IC50 [9] of 9.5 µM. For the same compound, the IC50 [10] was 240 µM.
Cc1cn(COCCO)c(=O)[nH]c1=O was tested, and the IC50 [1] was > 1000 µM.
CC(=O)Nc1ccn(COCCN=[N+]=[N-])c(=O)n1 was tested, and the IC50 [1] was > 1000 µM.
O=C(OCCOCn1ccc(=O)[nH]c1=O)c1ccccc1 gave an IC50 [1] of 100 µM.
Compound CN(C)c1ccn(C)c(=O)n1 has an IC50 [1] of 80 µM.
